Results published in PubChem BioAssay AID1738 (Vanderbilt High Throughput Screening Facility, 2009).
Inconclusive results are not listed. Active and inactive are the calls of the source.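 The calls were made as follows: active = dose curve fitted or showing a partial trend in at least two of three replicates; inactive = fewer than two replicates fitted or trending.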

Tested on: parental HEK293, Na-free buffer, Tl+ flux FluoZin2
Experiment: native HEK Tl+ uptake potency without sodium – HEK cells, counterscreen 3, counter-screen for KCC2 modulator project, dose response (AID 1738)
Outline: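 System: parental HEK cells loaded with FluoZin2-AM thallium-sensitive dye. Buffer or medium: Sodium-free N-methylglucamine chloride buffer, FluoZin2-AM at 0.5 µM. Also added: thallium stimulus, pH 7.3. Compound: 11-point threefold dilution series, top dose 30 µM. Technique: kinetic fluorescence, 480 nm excitation, 540 nm emission. Benchmarks: 2 mM bumetanide, positive.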

SMILES | EC50
CCOc1cccc(C(=O)NC(=S)Nc2cccc(C)c2)c1 | 0.345 µM
Cc1onc(-c2ccccc2Cl)c1C(=O)NC(=S)Nc1ccc(C(C)C)cc1 | 0.262 µM
COc1ccccc1N1CCN(C(=S)NC(=O)/C=C/c2ccccc2)CC1 | 1.14 µM (inactive)
CNC(=O)C(=O)Nc1nc(C23CC4CC(CC(C4)C2)C3)cs1 | 0.0611 µM
Oc1ccccc1/C=N/Nc1nc2ccccc2o1 | 9.46 µM (inactive)
COc1cc(NC(=S)NC(=O)c2ccco2)ccc1NC(=O)C(C)C | 3.63 µM (inactive)
O=C1OC(c2ccc(O)cc2)(c2ccc(O)cc2)c2ccccc21 | 15.4 µM (inactive)
NC(=S)N=Nc1c(O)n(Cc2ccccc2)c2ccccc12 | 0.0719 µM (inactive)
O=c1c2ccccc2[nH]c(=S)n1CCN1CCC(=C(c2ccc(F)cc2)c2ccc(F)cc2)CC1 | 4.82 µM (inactive)
COC(=O)[C@@H](NC(=O)O[C@@H]1C(=O)c2ccc(OC)cc2O[C@H]1c1cccc(C(F)(F)F)c1)C(C)C | 8.16 µM (inactive)
O=C(NC(=S)Nc1nc(-c2cccc([N+](=O)[O-])c2)cs1)c1cc(Cl)ccc1Cl | 22.4 µM (inactive)
Fc1cccc(F)c1/C=N/NC(=S)Nc1cccnc1 | 8.33 µM (inactive)
N=C1SCC(=O)N1c1ncc(Cc2cccc(Cl)c2)s1 | 4.43 µM (inactive)
COc1ccc(N2C(=S)N=C(Nc3cccc(C)c3)C23CCCCC3)cc1 | 0.92 µM
CC(C)c1ccc(OCC(=O)NNC(=O)c2cnccn2)cc1 | 16.4 µM (inactive)
